Measurements as given in PubChem BioAssay.
Results filed as inconclusive are left out.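 How the source made its calls, unless noted: active means inhibition over a set limit, the all-compound mean plus 3 SD, in both replicate runs; inconclusive means over that limit in just one replicate run; inactive means at or under that limit in both runs.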

How the values were obtained:
[1] = S. cerevisiae growth inhibition in permissive medium (OD615), pilot counter-assay for S. cerevisiae lifespan shortening project, permissive growth control (AID 705;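 active means growth inhibition above 25% in both replicates, a cutoff set 3 SD above the mean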); conditions: OD615, 24 h, at 10 µM, active compounds read high
How it was run: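 System: Engineered DeaD yeast | Buffer or medium: SC raffinose/galactose permissive medium | Doses: 10 µM single dose, 0.25% DMSO | Times: 24 h exposure, 30 °C | Measured by: OD615 turbidity read | Read-out: Yeast growth inhibition indicated by reduced 24 h OD615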

[2] = S. cerevisiae growth inhibition in restrictive medium, OD615, pilot screen, restrictive growth control, yeast lifespan reduction project (AID 706;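 active means growth inhibition above a set limit, 3 SD over mean compound inhibition, in both replicates, cut at about 43% in these data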;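 further: modified DeaD lifespan yeast strain shifted to restrictive glucose medium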); conditions: OD615, 48 h, at 10 µM, active compounds read high
How it was run: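 Assay system: engineered S. cerevisiae DeaD strain; Buffer or medium: CSMM-D glucose medium; Dosing: 10 µM compound, 0.25% DMSO; Times: cell pre-growth 4 h, compound exposure 48 h, 30 °C; Detection: absorbance (optical density) measured at 615 nm.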

[3] = doxorubicin toxicity protection in MRP-1 cells – H69AR cells, CellTiter-Glo, duplicate, MRP-1 activator project, pilot screen (AID 807;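 active means viability increase at or above a cutoff of the median across tested compounds plus 3 SD, cut at about 8.5% in these data, passing the limit was not always enough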;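 further: compound pretreatment 18-22 h then 72 h combined with doxorubicin; 0% = doxorubicin alone and 100% = vehicle without doxorubicin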); conditions: H69AR viability with doxorubicin, CellTiter-Glo luminescence; at 10 µM; active compounds read high
[4] = viability of HCT116 without oncogenic beta-catenin – human colon tumor cells, pilot screen (AID 823;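 active means cell viability at or below a set limit in both duplicate runs, the limit being the all-compound median minus 4 SD, cut at about 23% in these data, passing the limit was not always enough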;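 further: 0% = wells killed by 20 µM Hyamine and 100% = untreated DMSO cell wells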); conditions: HCT116 beta-catenin knockout viability, CellTiter-Glo, 60 h; at 10 µM; active compounds read low
[5] = viability of PTEN-null HCT116 cells – cell-based, HCT116 clonal line, CellTiter-Glo, pilot screen (AID 824;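 active means viability at or below 27.92% in each of two runs, the all-compound median minus 4 SD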;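 further: 0% = 20 µM Hyamine control and 100% = vehicle cell control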); conditions: HCT116 PTEN-deleted viability, 60 h, at 10 µM, active compounds read low
[6] = RAM pathway blockade in budding yeast – dse1pr::URA3 reporter, 5-FOA selection, pilot screen (AID 869);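 further: 0% = DMSO wells with no growth and 100% = 10 µM 1-NA-PP1 with full growth; RAM network block rescues cells from 5-FOA so hits raise OD615 growth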; conditions: S. cerevisiae dse1pr::URA3 5-FOA growth, OD615, 2 d; at 10 µM; active compounds read high; strain carries analog-sensitive mutant Cbk1 kinase
[7] = RAM signaling pathway blockade in yeast – S. cerevisiae, Pdr1DBD-CYC8 efflux-inhibited sensitized strain, primary screen (AID 1298;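 active means RAM network inhibition above 8.4% in each of two replicates, 3 SD over the compound average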;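 further: 0% = DMSO untreated cells without growth and 100% = 10 µM 1-NA-PP1 full growth; higher means more yeast growth rescued from 5-FOA killing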); conditions: S. cerevisiae cbk1-as DSE1-URA3 strain, 5-FOA growth OD615, 2 d; at 50 µM; active compounds read high

O=S(=O)(NCC(c1cccnc1)N1CCN(Cc2ccccc2)CC1)c1ccccc1 (stereo not drawn)
inactive: growth inhibition [1] -10% | growth inhibition [2] -15.8% | viability increase [3] -2.02% | viability [4] 101% | viability [5] 92.8% | inhibition [6] 1.57% | RAM network inhibition [7] 0.96%

CC(Oc1ccccc1)C(=O)OCC(=O)NC(=O)NCc1ccco1 (stereo not drawn)
inactive: growth inhibition [1] -5% | growth inhibition [2] -0.75% | viability increase [3] -1.78% | viability [4] 97.9% | viability [5] 97.2% | inhibition [6] 3.58% | RAM network inhibition [7] 2.68%

Cc1cccc(OCC2=N/C(=C\N(C)C)C(=O)O2)c1
inactive: growth inhibition [1] -21.7% | growth inhibition [2] -9.04% | viability increase [3] -0.64% | viability [4] 97.2% | viability [5] 91.3% | inhibition [6] 1.48% | RAM network inhibition [7] 2.9%

COCc1cc(=O)n2c(-c3ccc(C)cc3)n[nH]c2n1
inactive: growth inhibition [1] -9.25% | growth inhibition [2] 6.96% | viability increase [3] -0.72% | viability [4] 95.8% | viability [5] 92.1% | inhibition [6] 2.2% | RAM network inhibition [7] 1.28%

N#CC1=C(N)Oc2c(sc3ccccc23)C1c1ccco1 (stereo not drawn)
inactive: growth inhibition [1] -25.7% | growth inhibition [2] -4.08% | viability increase [3] -4.53% | viability [4] 63.3% | viability [5] 65.2% | inhibition [6] 1.22% | RAM network inhibition [7] -0.62%

O=C(NCCc1ccccc1)c1ccc2c(c1)N(Cc1ccccc1)C(=O)CS2=O (stereo not drawn)
inactive: growth inhibition [1] 0.9% | growth inhibition [2] -2.98% | viability increase [3] 0.8% | viability [4] 96.3% | viability [5] 88.7% | inhibition [6] 0.2% | RAM network inhibition [7] 3.6%

c1ccc2[nH]c(SCCN3CCOCC3)nc2c1
inactive: growth inhibition [1] -2.45% | growth inhibition [2] 8.19% | viability increase [3] -1.11% | viability [4] 98.9% | viability [5] 104% | inhibition [6] -0.025% | RAM network inhibition [7] 1.35%

CC(=O)NC(CCS(C)(=O)=O)C(=O)Nc1ccc(Cl)c(Cl)c1 (stereo not drawn)
inactive: growth inhibition [1] -4.26% | growth inhibition [2] -6.39% | viability increase [3] -1.98% | viability [4] 96.9% | viability [5] 89.6% | inhibition [6] 1.11% | RAM network inhibition [7] 1.53%

COCCNC(=O)CN1C(=O)CSc2cc(S(=O)(=O)N3CCCCCC3)ccc21
inactive: growth inhibition [1] -5.04% | growth inhibition [2] -4.12% | viability increase [3] -1.52% | viability [4] 98.9% | viability [5] 109% | inhibition [6] 2.73% | RAM network inhibition [7] -0.32%

CCOc1ccc(N(CC(=O)Nc2nccs2)S(=O)(=O)c2c(C)noc2C)cc1
inactive: growth inhibition [1] -3.78% | growth inhibition [2] 5.32% | viability increase [3] -1.1% | viability [4] 97.5% | viability [5] 89.1% | inhibition [6] 1.25% | RAM network inhibition [7] 8.94%

COc1ccc(S(=O)(=O)NCC2CCC(C(=O)N3CCC4(CC3)OCCO4)CC2)cc1 (stereo not drawn)
inactive: growth inhibition [1] -5.13% | growth inhibition [2] -3.68% | viability increase [3] -1.38% | viability [4] 94.2% | viability [5] 90.6% | inhibition [6] 0.81% | RAM network inhibition [7] 2.29%

COC(=O)C(CCSC)NC(=O)Cn1ncc2c(=O)oc3ccc(C)cc3c21 (stereo not drawn)
inactive: growth inhibition [1] 6.62% | growth inhibition [2] -7.95% | viability increase [3] -3.14% | viability [4] 113% | viability [5] 91.3% | inhibition [6] 0.875% | RAM network inhibition [7] 1.93%

Cc1c(C(=O)NCc2ccc3c(c2)OCO3)oc2ccccc12
inactive: growth inhibition [1] 1.35% | growth inhibition [2] 16% | viability increase [3] -0.04% | viability [4] 108% | viability [5] 98.9% | inhibition [6] -0.54% | RAM network inhibition [7] 5.64%

O=C(CC1Oc2ccccc2NC1=O)NC1CCCC1 (stereo not drawn)
inactive: growth inhibition [1] 1.69% | growth inhibition [2] 2.71% | viability increase [3] 0.05% | viability [4] 103% | viability [5] 102% | inhibition [6] 1.33% | RAM network inhibition [7] 0.1%

O=C(NCCCN1CCOCC1)C1CCC(=O)N1CCc1ccccc1 (stereo not drawn)
inactive: growth inhibition [1] -0.765% | growth inhibition [2] -7.29% | viability increase [3] -0.18% | viability [4] 103% | viability [5] 96.7% | inhibition [6] 3.66% | RAM network inhibition [7] 0.63%

Cc1ccc(-c2nn(C)c(=O)c3ccccc23)cc1S(=O)(=O)N1CCCC1
inactive: growth inhibition [1] -1.23% | growth inhibition [2] -6.2% | viability increase [3] -5.14% | viability [4] 49.8% | viability [5] 61% | inhibition [6] 0.01% | RAM network inhibition [7] 2.78%

CCOC(=O)C1C(=O)CC(C)(O)C(C(=O)OCC)C1c1ccco1 (stereo not drawn)
inactive: growth inhibition [1] -11% | growth inhibition [2] -5.69% | viability increase [3] -1.04% | viability [4] 101% | viability [5] 103% | inhibition [6] 1.04% | RAM network inhibition [7] 2.45%

CCN1CCN(C(=O)Cn2ncc3c2-c2ccccc2OC3)CC1
inactive: growth inhibition [1] 0.755% | growth inhibition [2] 0.8% | viability increase [3] -1.74% | viability [4] 106% | viability [5] 99.9% | inhibition [6] 1.14% | RAM network inhibition [7] 2.81%

Cc1ccc(-c2nc(CS(=O)CC(=O)NC3CCCC3)c(C)o2)cc1 (stereo not drawn)
inactive: growth inhibition [1] 5.52% | growth inhibition [2] 2.53% | viability increase [3] -4.16% | viability [4] 92.9% | viability [5] 91.4% | inhibition [6] 1.08% | RAM network inhibition [7] 5.29%

COc1ccc(C2CC(=O)N3CN(c4ccccc4F)CSC3=C2C#N)cc1OC (stereo not drawn)
inactive: growth inhibition [1] 7.21% | growth inhibition [2] 19.4% | viability increase [3] -1.47% | viability [4] 107% | viability [5] 95.5% | inhibition [6] 1.22% | RAM network inhibition [7] 1.24%

CCOC(=O)C1CCCN(C(=O)c2cn(C)c3ccc(S(=O)(=O)N(C)C)cc3c2=O)C1 (stereo not drawn)
inactive: growth inhibition [1] -5.1% | growth inhibition [2] -1.87% | viability increase [3] 0.59% | viability [4] 97.8% | viability [5] 105% | inhibition [6] 0.48% | RAM network inhibition [7] 6.85%

N/C(CC(=O)Nc1cccc(C(F)(F)F)c1)=N/O
inactive: growth inhibition [1] -0.19% | growth inhibition [2] 2.58% | viability increase [3] -1.91% | viability [4] 96.5% | viability [5] 101% | inhibition [6] 1.16% | RAM network inhibition [7] 4.4%

COc1ccc(OC)c(C2NC(=O)NC(C)=C2C(=O)Nc2ccc(C)cc2C)c1 (stereo not drawn)
inactive: growth inhibition [1] -7.68% | growth inhibition [2] 4.14% | viability increase [3] 0.67% | viability [4] 101% | viability [5] 100% | inhibition [6] 1.77% | RAM network inhibition [7] 2.4%

CC(CCc1ccccc1)NC(=O)c1nnc(Cc2ccc(F)cc2)o1 (stereo not drawn)
inactive: growth inhibition [1] -3.78% | growth inhibition [2] 7.46% | viability increase [3] 0% | viability [4] 95.2% | viability [5] 95.2% | inhibition [6] 0.95% | RAM network inhibition [7] 1.1%
